# Measured values published in ChEMBL document CHEMBL1781906, “New quinolin-4-yl-1,2,3-triazoles carrying amides, sulphonamides and amidopiperazines as potential antitubercular agents” (2011).
# Columns and labels:
# Type in all cases: functional
# Klebsiella pneumoniae = assay: Antibacterial activity against Klebsiella pneumoniae after 18 to 24 hrs by […]
# Pseudomonas aeruginosa = assay: Antibacterial activity against Pseudomonas aeruginosa ATCC 27853 after 18 to 24 hrs by […]
# Staphylococcus aureus = assay: Antibacterial activity against Staphylococcus aureus ATCC 25923 after 18 to 24 hrs by serial plate dilution method
# [1] = test system: Mycolicibacterium smegmatis; assay: Antimycobacterial activity against Mycobacterium smegmatis ATCC 19420 after 7 days by resazurin method; settings: ATCC 19420, 168 h
# Procedure, shortened: (§1)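 MIC was determined by resazurin microplate assay. Resazurin turns from blue to pink when reduced by viable cells, and wells with no colour change were scored as inhibited. Isoniazid and rifampicin were reference drugs.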
# [2] = test system: Mycolicibacterium fortuitum; assay: Antimycobacterial activity against Mycobacterium fortuitum ATCC 19542 after 7 days by resazurin method; settings: ATCC 19542, 168 h; procedure, shortened: as §1
# [3] = test system: Mycobacterium tuberculosis; assay: Antimycobacterial activity against Mycobacterium tuberculosis H37Rv ATCC 27294 after 7 days by resazurin method; settings: H37Rv ATCC 27294, 168 h
# Procedure, shortened: (§2)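 H37Rv was grown in Middlebrook 7H9 broth with 10% OADC, diluted to McFarland 2 in the same medium, and added to fresh medium in 96-well plates with compound. Compounds were tested at 1, 10 and 100. The dye turned pink in controls after […] at 37 °C.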
# Streptococcus pyogenes = assay: Antibacterial activity against Streptococcus pyogenes after 18 to 24 hrs by serial plate dilution method
# [4] = test system: Mycobacterium tuberculosis; assay: Antimycobacterial activity against Mycobacterium tuberculosis H37Rv ATCC 27294 assessed as inhibition of bacterial growth at 1 to 100 ug/ml after 7 days by resazurin method; procedure, shortened: as §2
# Escherichia coli = assay: Antibacterial activity against Escherichia coli ATCC 25922 after 18 to 24 hrs by […]
SMILES,MIC (Klebsiella pneumoniae) [µg/mL],MIC (Pseudomonas aeruginosa) [µg/mL],MIC (Staphylococcus aureus) [µg/mL],MIC [1] [µg/mL],MIC [2] [µg/mL],MIC [3] [µg/mL],MIC (Streptococcus pyogenes) [µg/mL],inhibition (INH) [4] [%],MIC (Escherichia coli) [µg/mL]
COc1ccc2nc(C)cc(-n3cc(CNC(=O)c4ccccc4Cl)nn3)c2c1,3.12,6.25,1.6,100,100,10,3.12,80,3.12
COc1ccc2nc(C)cc(-n3cc(CNC(=O)c4ccccc4F)nn3)c2c1,0.2,0.4,0.8,100,100,1,0.2,90,0.4
COc1ccc2nc(C)cc(-n3cc(CN4CCN(C(=O)c5ccccc5F)CC4)nn3)c2c1,1.6,3.12,0.8,5,100,1,0.4,90,1.6
COc1ccc2nc(C)cc(-n3cc(CN4CCN(C(=O)c5ccc(C)cc5)CC4)nn3)c2c1,12.5,12.5,6.25,100,100,100,6.25,,6.25
COc1ccc2nc(C)cc(-n3cc(CN4CCN(C(=O)C5CC5)CC4)nn3)c2c1,0.2,0.4,0.8,100,100,5,0.4,90,0.4
COc1ccc2nc(C)cc(-n3cc(CN4CCN(C(=O)c5ccc(Cl)c(Cl)c5)CC4)nn3)c2c1,0.8,0.8,6.25,100,100,5,0.8,85,3.12
COc1ccc2nc(C)cc(-n3cc(CN4CCN(C(=O)c5ccc(F)cc5)CC4)nn3)c2c1,0.8,1.6,0.8,1,10,1,0.4,90,0.8
COc1ccc2nc(C)cc(-n3cc(CNS(=O)(=O)c4ccc(Cl)c(Cl)c4)nn3)c2c1,3.12,12.5,1.6,100,100,100,3.12,,12.5
COc1ccc(S(=O)(=O)NCc2cn(-c3cc(C)nc4ccc(OC)cc34)nn2)cc1,1.6,1.6,6.25,10,10,0.625,1.6,90,3.12
COc1ccc2nc(C)cc(-n3cc(CN4CCN(C(=O)C5CCC5)CC4)nn3)c2c1,3.12,0.8,1.6,100,100,10,1.6,90,1.6
NNC(=O)c1ccncc1 [ISONIAZID],,,,50,12.5,0.7,,95,
CCc1ccc(C(=O)N2CCN(Cc3cn(-c4cc(C)nc5ccc(OC)cc45)nn3)CC2)cc1,3.12,6.25,6.25,100,100,100,6.25,,3.12
O=C(O)c1cn(C2CC2)c2cc(N3CCNCC3)c(F)cc2c1=O [CIPROFLOXACIN],0.05,0.4,1,,,,0.4,,
COc1ccc2nc(C)cc(-n3cc(CNS(=O)(=O)c4ccccc4C(F)(F)F)nn3)c2c1,0.4,0.4,0.8,100,10,1,0.4,90,0.2
COc1ccc(C(=O)NCc2cn(-c3cc(C)nc4ccc(OC)cc34)nn2)cc1,0.1,0.4,0.8,5,10,0.625,0.4,95,0.1
CO[C@H]1/C=C/O[C@@]2(C)Oc3c(C)c(O)c4c(O)c(c(/C=N/N5CCN(C)CC5)c(O)c4c3C2=O)NC(=O)/C(C)=C\C=C\[C@H](C)[C@H](O)[C@@H](C)[C@@H](O)[C@@H](C)[C@H](OC(C)=O)[C@@H]1C [RIFAMPIN],,,,1.5,1.5,0.5,,95,
CCc1ccc(S(=O)(=O)NCc2cn(-c3cc(C)nc4ccc(OC)cc34)nn2)cc1,6.25,12.5,6.25,100,100,100,6.25,,6.25
COc1ccc2nc(C)cc(-n3cc(CN4CCN(C(=O)c5ccccc5)CC4)nn3)c2c1,0.4,0.4,0.8,100,100,10,0.8,85,0.4
COc1ccc2nc(C)cc(-n3cc(CNC(=O)c4ccc(F)cc4)nn3)c2c1,0.2,0.2,0.8,10,100,0.625,0.2,90,0.2
COc1ccc2nc(C)cc(-n3cc(CN4CCN(C(C)=O)CC4)nn3)c2c1,0.1,0.2,0.4,10,100,0.625,0.2,95,0.1
COc1ccc2nc(C)cc(-n3cc(CN4CCN(C(=O)c5ccccc5Cl)CC4)nn3)c2c1,3.12,3.12,3.12,100,100,10,3.12,,6.25
COc1ccc2nc(C)cc(-n3cc(CNC(=O)c4ccc(C)cc4)nn3)c2c1,3.12,6.25,1.6,100,100,100,0.8,,3.12
COc1ccc2nc(C)cc(-n3cc(CNS(=O)(=O)c4ccccc4)nn3)c2c1,6.25,6.25,12.5,100,100,100,6.25,,6.25
